G6PDH CS = L. mesenteroides G6PDH inhibitors, counter-screen for G6PDH-coupled screening assays, biochemical, Leuconostoc mesenteroides enzyme. inhibition, % at 5 µM. 200,000 compounds, 0.12% hits. Purified L. mesenteroides G6PDH, diaphorase/resazurin coupled fluorescence, 45 min; in the data active means inhibition above about 50%
Tb hexokinase = Trypanosoma brucei hexokinase 1 inhibitors, primary screen, biochemical, G6PDH-coupled NADH absorbance, MLSCN library | hexokinase 1 [Trypanosoma brucei] | AID 1430, 2008 | recombinant TbHK1, G6PDH-coupled NADH A340 | 220,000 compounds, 0.11% hits | inhibition, % at 10 µM;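 active means inhibition of 50% or more in the single-dose primary screen; inactive means inhibition below 50%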
PfGluPho inh = PfG6PD enzyme inhibitors, primary screen, biochemical, fluorescence intensity, uHTS | AID 504690, 2011 | inhibition, % at 20 µM | 350,000 compounds, 0.78% hits | glucose-6-phosphate dehydrogenase-6-phosphogluconolactonase (Plasmodium falciparum 3D7) | PfGluPho enzyme, NADPH resazurin-diaphorase fluorescence;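 active means inhibition reaching at least a set limit at 20 µM in the primary screen, cut at about 59% in these data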;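 further: 0% = DMSO wells with substrate and 100% = DMSO wells lacking glucose-6-phosphate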
HKDC1 inhibitor = HKDC1 hexokinase inhibitors, primary screen, biochemical, fluorescence, uHTS. Q2TB90. inhibition, % at 20 µM. AID 493160, 2011. recombinant HKDC1, G6PDH/diaphorase resazurin coupled fluorescence. 340,000 compounds, 0.16% hits;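 active means inhibition above about 35% when tested at 20 µM, limit read from the data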;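 further: plate controls were DMSO wells with enzyme for no effect and DMSO wells lacking enzyme for full effect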
Target sequence (Q2TB90 whole entry, looked up): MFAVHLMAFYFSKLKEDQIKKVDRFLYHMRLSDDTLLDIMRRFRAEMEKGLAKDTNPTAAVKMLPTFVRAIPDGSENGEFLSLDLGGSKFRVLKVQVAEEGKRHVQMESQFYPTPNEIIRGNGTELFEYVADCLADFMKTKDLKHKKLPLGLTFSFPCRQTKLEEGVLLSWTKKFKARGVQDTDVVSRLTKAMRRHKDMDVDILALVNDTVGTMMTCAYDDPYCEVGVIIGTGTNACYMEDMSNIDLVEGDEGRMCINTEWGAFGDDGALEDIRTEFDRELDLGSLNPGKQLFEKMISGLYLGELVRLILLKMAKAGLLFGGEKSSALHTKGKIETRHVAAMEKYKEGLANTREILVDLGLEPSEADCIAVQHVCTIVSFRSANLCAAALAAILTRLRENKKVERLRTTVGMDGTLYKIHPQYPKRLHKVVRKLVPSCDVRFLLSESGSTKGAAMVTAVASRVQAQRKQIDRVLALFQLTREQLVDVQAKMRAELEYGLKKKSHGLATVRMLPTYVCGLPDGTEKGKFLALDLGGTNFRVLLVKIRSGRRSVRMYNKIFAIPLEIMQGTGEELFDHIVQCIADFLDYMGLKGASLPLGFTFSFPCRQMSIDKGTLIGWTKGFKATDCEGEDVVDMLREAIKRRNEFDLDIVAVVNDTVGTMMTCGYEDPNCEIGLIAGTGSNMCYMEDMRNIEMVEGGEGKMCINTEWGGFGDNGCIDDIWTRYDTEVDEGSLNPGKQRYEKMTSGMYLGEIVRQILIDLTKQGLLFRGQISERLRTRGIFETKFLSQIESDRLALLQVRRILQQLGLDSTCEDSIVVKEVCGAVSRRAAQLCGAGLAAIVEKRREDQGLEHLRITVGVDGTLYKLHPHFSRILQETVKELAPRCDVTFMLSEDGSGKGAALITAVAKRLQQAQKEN
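Assay system: recombinant HKDC1 hexokinase; detection: coupled resazurin fluorescence, excitation 525 nm, emission 613 nm; benchmarks: DMSO-plus-enzyme-mix negative control, buffer-substituted positive control; compound dosing: single 20 µM dose; schedule: 90 min at room temperature in dark; also added: glucose plus 1 mM ATP as hexokinase substrates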
Diaphorase act = compounds boosting diaphorase resazurin reduction – biochemical, uHTS, resorufin fluorescence, counter-screen for diaphorase-coupled primary assays, primary screen | Diaphorase/resazurin coupled assay, 16 min; active compounds read high; 1 = vehicle wells, 0 = NADH-free wells | activation factor at 20 µM | 190,000 compounds, 0.005% hits | AID 1229, 2008;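 active means diaphorase activity raised at least twofold by the compound at 20 µM; inactive means activation factor below 2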
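Material: bacterial diaphorase enzyme (C. kluyveri); amount: enzyme 0.07 U/mL final; reagent: NADH substrate 0.114 mM plus resazurin dye 0.1 mM, final; doses: single compound dose of 20 µM, 1% DMSO final; timing: 16 min enzyme reaction, ambient temperature; measured by: fluorescence of resorufin, 544 nm excitation, 590 nm emission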
Diaphorase inh = diaphorase inhibitors and chemical oxidizers, primary screen, counter-screen for diaphorase-coupled primary assays, biochemical, uHTS, resorufin fluorescence | diaphorase resazurin-to-resorufin fluorescence, NADH, 16 min; bacterial (C. kluyveri) enzyme, not human | inhibition, % at 20 µM | 190,000 compounds, 0.69% hits;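 active means primary screen inhibition at 20 µM above a set limit, cut at about 50% in these data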;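 further: plate controls were DMSO with full reaction for no effect and wells lacking NADH for full effect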
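Assay system – diaphorase enzyme from Clostridium kluyveri · Amount – diaphorase 0.14 U/mL (working solution) · Times – reaction incubation of 16 min at room temperature · Controls – No-NADH positive control and DMSO neutral control · Signal – resorufin fluorescence 544/590 nm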
PfG6PD confirm = PfG6PD inhibitors, hit retest, confirmation, biochemical, fluorescence intensity, single concentration. recombinant PfGluPho, NADPH-diaphorase-resazurin fluorescence. 2,400 compounds, 34% hits. shares compounds with PfGluPho inh. inhibition, % at 20 µM. AID 504753, 2011;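 active means inhibition of at least 50% at 20 µM in any single replicate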;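 further: 0% = DMSO with substrate and 100% = DMSO lacking glucose-6-phosphate substrate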
Diaphorase 10uM = diaphorase inhibitors and chemical oxidizers, confirmation, counter-screen for P. falciparum G6PD inhibitor project, biochemical, fluorescence intensity, 10 µM NADPH | shares compounds with PfGluPho inh | diaphorase-coupled resazurin reduction, NADPH 10 uM | inhibition, % at 20 µM | 820 compounds, 39% hits | AID 504862, 2011;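 active means average inhibition reaching 50% or more with the compound at 20 µM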;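 further: resorufin red fluorescence formed as diaphorase reduces resazurin using NADPH; 0% = DMSO with enzyme and 100% = DMSO without enzyme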
Diaphorase 30uM = diaphorase inhibitors and chemical oxidizers, confirmation, counter-screen for P. falciparum G6PD inhibitor project, biochemical, fluorescence intensity, 30 µM NADPH; Diaphorase/resazurin coupled assay, resorufin fluorescence; shares compounds with PfGluPho inh; inhibition, % at 20 µM; 820 compounds, 29% hits;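 active means inhibition averaging 50% or more, tested at 20 µM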;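 further: 0% = DMSO with enzyme and 100% = DMSO wells lacking diaphorase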
* = called active by the depositor. Rows were chosen to be rich in hits. Some 1.3% of all compounds tested hit in one or more screens of this group.

Screening COc1cc(-c2nnc3n2N=C(c2ccccc2)CS3)cc(OC)c1OC returned G6PDH CS 2.6, Tb hexokinase -8.7, PfGluPho inh 97.5*, HKDC1 inhibitor 13.3, Diaphorase act 0.8, Diaphorase inh 19.3, PfG6PD confirm 60.2*, Diaphorase 10uM 41.9 and Diaphorase 30uM 47.8.
c1ccc2c(c1)CCN(c1nc3cc4c(cc3s1)OCCO4)C2 was read as G6PDH CS -6.2, Tb hexokinase 0.1, PfGluPho inh 64.1*, HKDC1 inhibitor 9.3, Diaphorase act 1, Diaphorase inh 4.4 and PfG6PD confirm 18.2.
`CCSc1nnc(NC(=O)c2ccc3ccccc3n2)s1` gave G6PDH CS 5.6, Tb hexokinase -9.5, PfGluPho inh 71.4*, HKDC1 inhibitor 0.3, Diaphorase act 0.9, Diaphorase inh 14.3 and PfG6PD confirm 42.8.
Cc1ccc(NC(=O)CN(C)C(=O)c2cccc(-n3cccc3)c2)cc1 was read as PfGluPho inh 5.7 and HKDC1 inhibitor 17.7.
`COCCNC(=O)Cn1c(=O)oc2cc(S(=O)(=O)N3CC(C)CC(C)C3)ccc21` (stereo not given) gave PfGluPho inh -14.3 and HKDC1 inhibitor -5.1.
Screening CCC(=O)c1cn([C@@H](CCC(OC)OC)CC(=O)OC(C)(C)C)cc1CC returned PfGluPho inh 5.4 and HKDC1 inhibitor -3.7.
`CC(=O)c1ccc(NC(=O)c2ccc(C)c(S(=O)(=O)N3CCOCC3)c2)cc1` gave PfGluPho inh 10.5 and HKDC1 inhibitor -1.4.
O=C1CCC[C@@H]2[C@@H](Cc3ccccc3)[C@H](N3CCN(c4ccccc4)CC3)C[C@@H]3CCN1[C@@H]32 was read as PfGluPho inh 107.0*, HKDC1 inhibitor 2.3, PfG6PD confirm 55.9*, Diaphorase 10uM 59.7* and Diaphorase 30uM 46.6.
For CCC(C)NC(=O)[C@H]1N2C(=O)c3c(ccc(OC)c3OC)C2SC1(C)C (stereo not given in full) the results were PfGluPho inh -9.7 and HKDC1 inhibitor 0.1.
`CCOC(=O)c1c(NC(=O)C(Sc2ccccc2)c2ccccc2)sc(C(=O)N(C)C)c1C` (stereo not given) gave G6PDH CS -11.5, Tb hexokinase 21.8, PfGluPho inh 78.7*, HKDC1 inhibitor -5.1, Diaphorase act 1, Diaphorase inh 0.0 and PfG6PD confirm 0.3.
Screening CCOC(=O)C1=C(COC(=O)[C@@H]2CCCN2S(=O)(=O)c2ccc(C)cc2)NC(=O)NC1C (stereo not given in full) returned PfGluPho inh 16.9 and HKDC1 inhibitor -8.3.
Screening COc1ccc(NC(=O)c2ccc3[nH]c(C)c(C)c3c2)c(OC)c1 returned PfGluPho inh 61.5*, HKDC1 inhibitor 3.0 and PfG6PD confirm -3.6.
For Cc1ccc(-c2nnc3n2N=C(c2ccccc2)CS3)cc1 the results were G6PDH CS -36.2, Tb hexokinase 1.8, PfGluPho inh 12.6, HKDC1 inhibitor -6.4, Diaphorase act 0.8 and Diaphorase inh 21.7.
CCc1c(C(=O)Nc2ccccc2)c(C)[nH]c(=S)c1C#N was read as G6PDH CS 0.1, Tb hexokinase -20.9, PfGluPho inh 59.1*, HKDC1 inhibitor 5.8, Diaphorase act 0.8, Diaphorase inh 15.2, PfG6PD confirm 54.4*, Diaphorase 10uM -28.7 and Diaphorase 30uM -19.5.
Screening C(=N\NC1=Nc2cccc3cccc1c23)/c1cccnc1 returned G6PDH CS 2.4, Tb hexokinase -7.4, PfGluPho inh 82.0*, HKDC1 inhibitor 7.0, Diaphorase act 0.9, Diaphorase inh 10.4 and PfG6PD confirm 35.6.
For Cc1cccc(C(=S)N2CCOCC2)n1 the results were PfGluPho inh -6.1 and HKDC1 inhibitor -3.3.
For COC(=O)N/N=C\c1c(C)[nH]n(-c2ccccc2)c1=O the results were G6PDH CS 15.8, Tb hexokinase -5.0, PfGluPho inh -2.3, HKDC1 inhibitor -4.0, Diaphorase act 0.8 and Diaphorase inh 24.9.
Screening CCOC(=O)C1C(=O)NC(SCC(=O)Nc2nccs2)=C(C#N)C1c1ccccc1OCC (stereo not given) returned G6PDH CS -4.0, Tb hexokinase -3.9, PfGluPho inh 70.3*, HKDC1 inhibitor -22.3, Diaphorase act 0.9, Diaphorase inh 7.6 and PfG6PD confirm 30.9.
CSc1nnc(NC(=O)c2ccc3c(c2)OCO3)s1 was read as PfGluPho inh 96.4*, HKDC1 inhibitor -2.0, PfG6PD confirm 74.1*, Diaphorase 10uM 49.0 and Diaphorase 30uM 47.8.
Screening Cc1cc(C)c(S(=O)(=O)Nc2ccccc2-c2ccccc2)c(C)c1 returned G6PDH CS 15.0, Tb hexokinase 8.0, PfGluPho inh 85.1*, HKDC1 inhibitor 16.0, Diaphorase act 0.8, Diaphorase inh 23.3 and PfG6PD confirm 8.0.
`CCN1CCN(c2nc3sc4c(c3c(=O)n2-c2ccc(OC)cc2)CCCCC4)CC1` gave G6PDH CS 5.0, Tb hexokinase -12.6, PfGluPho inh -5.6, HKDC1 inhibitor -2.7, Diaphorase act 0.9 and Diaphorase inh 9.5.
For COC(=O)c1cc(CSc2nc3ccc(C)cc3[nH]2)oc1C the results were G6PDH CS -1.8, Tb hexokinase 2.8, PfGluPho inh 61.1*, HKDC1 inhibitor -1.1, Diaphorase act 0.7, Diaphorase inh 32.1 and PfG6PD confirm 16.8.
For O=C(NNc1c(Cl)cncc1Cl)c1sccc1Cl the results were Tb hexokinase 2.1, PfGluPho inh 6.1 and HKDC1 inhibitor -2.0.
